The values below come from ChEMBL document CHEMBL3259728, “Design, synthesis and biological evaluation of some novel substituted quinazolines as antitumor agents” (2014).

Holding throughout (type): functional
One test concerns 786-0. Description: Growth inhibition of human 786-0 cells at 10 uM after 48 hrs by SRB assay. Particulars: 786-0, 48 h, read-out: GI. In a few lines:
(§1)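 NCI primary one-dose screen. A single concentration of 10^-5 M was added to the cell culture, followed by 48 h incubation and an SRB protein-dye endpoint read spectrophotometrically. Results are growth percentage relative to untreated control cells, reported as % growth inhibition.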

The test system of another test is MDA-MB-231. Nature of the test: Growth inhibition of human MDA-MB-231 cells at 10 uM after 48 hrs by SRB assay. Particulars: MDA-MB-231, 48 h, read-out: GI. An outline of the steps:
(§2)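 NCI-60 primary one-dose screen run at the US NCI, with human tumour lines from nine cancer types. Compound added once at 10^-5 M, followed by 48 h incubation. End point was sulforhodamine B protein staining read spectrophotometrically. Result given as percent growth of treated cells against untreated controls, reported as % growth inhibition.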

The test system of a further test is ACHN. Description: Growth inhibition of human ACHN cells at 10 uM after 48 hrs by SRB assay. Particulars: read-out: GI. In a few lines: as §1
A further test deals with NCI-H322M. Nature of the test: Growth inhibition of human NCI-H322M cells at 10 uM after 48 hrs by SRB assay. Particulars: read-out: GI. In a few lines: as §2
The test system of another test is CAKI-1. Description: Growth inhibition of human CAKI-1 cells at 10 uM after 48 hrs by SRB assay. Particulars: CAKI-1, 48 h, read-out: GI. In a few lines:
as §1

The test system of the next test is NCI-H460. Nature of the test: Growth inhibition of human NCI-H460 cells at 10 uM after 48 hrs by SRB assay. Particulars: NCI-H460, 48 h, read-out: GI. In a few lines: as §2
Test [1] in a line: Growth inhibition of human HCT15 cells at 10 uM after 48 hrs by SRB assay. Particulars: HCT-15, 48 h, read-out: GI. In a few lines:
as §2

A further test relates to SF-268. Nature of the test: Growth inhibition of human SF268 cells at 10 uM after 48 hrs by SRB assay. Particulars: SF-268, 48 h, read-out: GI. An outline of the steps:
as §2

Another test concerns PC-3. Description: Growth inhibition of human PC3 cells at 10 uM after 48 hrs by SRB assay. Particulars: PC-3, 48 h, read-out: GI. In a few lines:
as §2

Test [2] is described as follows: Growth inhibition of human OVCAR4 cells at 10 uM after 48 hrs by SRB assay. Particulars: OVCAR-4, 48 h, read-out: GI. An outline of the steps: as §2
Test [3] can be described thus: Growth inhibition of human LOXIMVI cells at 10 uM after 48 hrs by SRB assay. Particulars: LOX IMVI, read-out: GI. An outline of the steps:
as §2

Test [4] in a line: Growth inhibition of human OVCAR8 cells at 10 uM after 48 hrs by SRB assay. Particulars: OVCAR-8, 48 h, read-out: GI. In a few lines: as §2
The test system of a further test is NCI-H23. Description: Growth inhibition of human NCI-H23 cells at 10 uM after 48 hrs by SRB assay. Particulars: NCI-H23, 48 h, read-out: GI. An outline of the steps:
as §2

The next test relates to A498. Nature of the test: Growth inhibition of human A498 cells at 10 uM after 48 hrs by SRB assay. Particulars: A498, 48 h, read-out: GI. In a few lines: as §1
For the next test, the system named is T47D. Nature of the test: Growth inhibition of human T47D cells at 10 uM after 48 hrs by SRB assay. Particulars: read-out: GI. An outline of the steps: as §2
The next test concerns MCF7. Description: Growth inhibition of human MCF7 cells at 10 uM after 48 hrs by SRB assay. Particulars: MCF7, 48 h, read-out: GI. An outline of the steps: as §2
The subject of a further test is SK-MEL-2. Nature of the test: Growth inhibition of human SK-MEL-2 cells at 10 uM after 48 hrs by SRB assay. Particulars: SK-MEL-2, 48 h, read-out: GI. An outline of the steps: as §2
The subject of the next test is HL-60(TB). Nature of the test: Growth inhibition of human HL-60(TB) cells at 10 uM after 48 hrs by SRB assay. Particulars: HL-60, 48 h, read-out: GI. An outline of the steps:
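NCI 60-cell-line primary screen: compound added at single concentration 10^-5 M, cultures incubated 48 h; end point by sulforhodamine B protein staining read spectrophotometrically; result given as growth percentage of treated versus untreated control cells, reported as % growth inhibition.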

For a further test, the system named is K562. Nature of the test: Growth inhibition of human K562 cells at 10 uM after 48 hrs by SRB assay. Particulars: K562, 48 h, read-out: GI. In a few lines:
as §2

Another test relates to SR. Description: Growth inhibition of human SR cells at 10 uM after 48 hrs by SRB assay. Particulars: read-out: GI. In a few lines:
as §2

Test [5] is described as follows: Growth inhibition of human MOLT4 cells at 10 uM after 48 hrs by SRB assay. Particulars: MOLT-4, 48 h, read-out: GI. An outline of the steps:
as §2

Turning to `Cc1ccc(C(=O)Nc2ccc(Cl)cc2C(=O)Nc2ccccc2)cc1`, the inhibition of growth at 10 µM in the test on 786-0 is under 10%; in the test on MDA-MB-231 it was 16%; in the test with ACHN it was 17%; with NCI-H322M, under 10%; in the test with CAKI-1 it was 18%; in the test on NCI-H460, under 10%. The inhibition of growth at 10 µM in test [1] is 11%; in the test on SF-268, under 10%; in the test with PC-3, 15%; in test [2], 11%; in test [3] it was under 10%; in test [4] it was under 10%. Further, the inhibition of growth at 10 µM with NCI-H23 was under 10%; in the test on A498, under 10%; in the test with T47D, 20%; in the test with MCF7 it was 11%; with SK-MEL-2, under 10%.
Consider `Cc1ccc(C(=O)Nc2ccc(Cl)cc2C(=O)Nc2ccccn2)cc1`, for which the inhibition of growth at 10 µM in the test with 786-0 is under 10%; with HL-60(TB), 16%; with MDA-MB-231, under 10%; in the test with ACHN it was under 10%; in the test with NCI-H322M, under 10%; in the test with CAKI-1, 20%. Moreover, the inhibition of growth at 10 µM with NCI-H460 was under 10%; in test [1], 14%; with K562, 35%; in the test on SF-268, 13%; with PC-3 it was 23%; in [2] it was 22%. For the same compound, the inhibition of growth at 10 µM in [3] is under 10%; in test [4], under 10%; in the test on NCI-H23, under 10%; in the test with A498 it was 39%; in the test on T47D it was 20%; in the test with SR, under 10%. In addition, the inhibition of growth at 10 µM is 19% in the test on MCF7 and under 10% in the test on SK-MEL-2.
As to `Cc1ccc(-c2nc3ccc(Cl)cc3c(=O)n2NC(=O)CN)cc1`, the inhibition of growth at 10 µM is under 10% with 786-0; under 10% in the test on HL-60(TB); under 10% in test [5]; under 10% in the test on MDA-MB-231; 14% in the test on ACHN; under 10% in the test with NCI-H322M. The inhibition of growth at 10 µM was 14% in the test on CAKI-1; under 10% in the test with NCI-H460; under 10% with K562; under 10% with SF-268; under 10% in the test with PC-3; under 10% in test [2]. For the same compound, the inhibition of growth at 10 µM is under 10% in [3]; under 10% in [4]; under 10% in the test on NCI-H23; under 10% with SR; 12% in the test with MCF7; under 10% in the test with SK-MEL-2.
With `Cc1ccc(C2=Nc3ccc(Cl)cc3C3=NNCC(=O)NN23)cc1`, the inhibition of growth at 10 µM in the test on 786-0 is under 10%; with HL-60(TB) it was under 10%; in test [5], under 10%; with MDA-MB-231, 11%; in the test on ACHN it was under 10%; with NCI-H322M, under 10%. The inhibition of growth at 10 µM with CAKI-1 is 14%; with NCI-H460, under 10%; in [1], under 10%; in the test with K562 it was under 10%; in the test with SF-268, under 10%; with PC-3 it was under 10%. For the same compound, the inhibition of growth at 10 µM was under 10% in [2]; under 10% in [3]; under 10% in test [4]; under 10% with NCI-H23; 34% with A498; under 10% in the test on SR. The inhibition of growth at 10 µM with MCF7 and with SK-MEL-2 was under 10% throughout.
